Consider 24 compounds from ChEMBL document CHEMBL1125080, “Potential antipsychotic agents 5. Synthesis and antidopaminergic properties of substituted 5,6-dimethoxysalicylamides and related compounds” (J Med Chem, 1990).

In general, pIC50 refers to the negative decadic logarithm of the IC50, by convention in mol/L. A low value points to a high IC50. By pKi is commonly meant −log10 of the Ki, conventionally taken in molar units. A lower pKi goes with a large Ki. In general, ED50 refers to the dose that gives a 50% effect, or the effect in half of the subjects. A higher ED50 goes with a need for a large dose.

In test [1] the target is T1, D(2) dopamine receptor (Rattus norvegicus, UniProt P61169). Nature of the test: In vitro ability to inhibit the binding of [3H]spiperone to dopamine receptor D2 in rat striatal membranes. The format is cell membranes, Membrane.
The target of test [2] is T1, D(2) dopamine receptor. Nature of the test: Inhibition of [3H]raclopride binding to rat striatal membrane Dopamine receptor D2.
In test [3] the test system is Rattus norvegicus. As to the kind of experiment: Evaluated in vitro for antipsychotic activity (hyperactivity) for the block of apomorphine induced response after ip administration 60 min prior to apomorphine (1 mg/kg sc). The format is functional. Summed up: (§1)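 Male Sprague-Dawley rats (270–325 g) received compound ip, in saline or in acetic acid plus distilled water, 60 min before apomorphine HCl (1 mg/kg sc, neck). Hyperactivity and stereotypies were scored 5, 20, 40 and 60 min after apomorphine.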

Test [4] concerns Rattus norvegicus. Nature of the test: Evaluated in vitro for antipsychotic activity (stereotypies) for the block of apomorphine induced response after ip administration 60 min prior to apomorphine (1 mg/kg sc). The format is functional. Summed up: as §1
The test system of test [5] is Rattus norvegicus. As to the kind of experiment: Dose which blocks the hypothermic effect of apomorphine by 50% against Sprague-Dawley rats when administered intraperitoneally. The format is functional. As to conditions: ip. Summed up:
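Sprague-Dawley rats (n = 6 per group) were pretreated ip with saline or compound 60 min before apomorphine HCl (1 mg/kg sc). Core temperature was taken by rectal probe before dosing, before apomorphine and 15 min after it. Mean changes were expressed as percent of control.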

The test system of test [6] is Rattus norvegicus. Nature of the test: Catalepsy interval defined as the time required for both fore limbs to be removed from the bar when administered intraperitoneally. The format is functional. As to conditions: ip. Summed up:
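Rats given test compound ip, then tested on a horizontal bar (1.5 cm diameter, 7 cm above cage floor) at 20, 40, 60, 90, 120 and 240 min after injection. A saline control group was tested the same way. An animal counted as cataleptic if it held ≥ 15 s. The proportion cataleptic at each dose gave dose-response curves, and ED50 came from probit analysis.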

The structures appear in SMILES notation. pIC50, pKi: −log10 of the molar value.

T1 sequence (P61169 whole entry): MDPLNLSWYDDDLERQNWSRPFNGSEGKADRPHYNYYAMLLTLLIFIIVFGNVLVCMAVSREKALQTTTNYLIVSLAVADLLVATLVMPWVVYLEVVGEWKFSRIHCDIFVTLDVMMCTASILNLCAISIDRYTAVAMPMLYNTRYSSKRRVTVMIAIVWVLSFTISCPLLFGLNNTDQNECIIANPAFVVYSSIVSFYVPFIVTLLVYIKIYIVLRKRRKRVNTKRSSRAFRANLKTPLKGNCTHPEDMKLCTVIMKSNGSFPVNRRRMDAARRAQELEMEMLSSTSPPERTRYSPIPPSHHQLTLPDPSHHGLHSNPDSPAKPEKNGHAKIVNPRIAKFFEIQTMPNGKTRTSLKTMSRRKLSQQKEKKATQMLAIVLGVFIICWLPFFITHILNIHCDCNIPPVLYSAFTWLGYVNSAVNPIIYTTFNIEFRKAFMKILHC

Regarding `CCc1cc(OC)c(OC)c(C(=O)NC[C@@H]2CCCN2CC)c1OC`, the pIC50 on D(2) dopamine receptor [1] was 6.09.

In turn, `CCN1CCC[C@H]1CNC(=O)c1c(O)c(OC)cc(Br)c1OC` gave a pIC50 at D(2) dopamine receptor [1] of 7.17. The negative logarithm of the Ki (pKi) on D(2) dopamine receptor [2] is 8.08. Besides, the ED50 came out at 1.3 µmol/kg with Rattus norvegicus [3] and 12 µmol/kg in the test on Rattus norvegicus [4].

Compound `CCN1CCC[C@H]1CNC(=O)c1c(O)ccc(O)c1OC` gave a pIC50 at D(2) dopamine receptor [1] of 7.25.

Compound `CCN1CCC[C@H]1CNC(=O)c1c(O)c(Cl)cc(OC)c1OC` showed a negative logarithm of the IC50 (pIC50) at D(2) dopamine receptor [1] of 8.77. This compound had a negative logarithm of the Ki (pKi) at D(2) dopamine receptor [2] of 10.06.

The compound `CCN1CCC[C@H]1CNC(=O)c1c(N)c(Br)cc(OC)c1OC` showed a pIC50 at D(2) dopamine receptor [1] of 7.68.

Compound `C=CCN1CCC[C@H]1CNC(=O)c1c(O)c(OC)cc(Br)c1OC` showed a pIC50 on D(2) dopamine receptor [1] of 7.36.

On to `CCCc1cc(OC)c(OC)c(C(=O)NC[C@@H]2CCCN2CC)c1O.O=C(O)/C(O)=C(\O)C(=O)O`, for which the pKi at D(2) dopamine receptor [2] was 10.64.

`CCN1CCC[C@H]1CNC(=O)c1c(OC)ccc(OC)c1O`: the pIC50 on D(2) dopamine receptor [1] was 6.69.

`CCc1cc(OC)c(O)c(C(=O)NC[C@@H]2CCCN2CC)c1OC` gave a pIC50 on D(2) dopamine receptor [1] of 7.72.

In the case of `CCN1CCC[C@H]1CNC(=O)c1c(O)c(OC)cc(Cl)c1OC`, at D(2) dopamine receptor [1], the negative logarithm of the IC50 (pIC50) was 7.15.

The compound `CCN1CCC[C@H]1CNC(=O)c1c(OC)c(Br)cc(OC)c1OC` showed a negative-log IC50 (pIC50) on D(2) dopamine receptor [1] of 5.76.

Take `CCN1CCC[C@H]1CNC(=O)c1c(OC)c(Cl)cc(OC)c1OC`: on D(2) dopamine receptor [1], the pIC50 was 6.38.

For `CCc1cc(OC)c(OC)c(C(=O)NC[C@@H]2CCCN2CC)c1O`, the pIC50 at D(2) dopamine receptor [1] was 9.11. The compound also gave a negative logarithm of the Ki (pKi) at D(2) dopamine receptor [2] of 10.48.

On D(2) dopamine receptor [1], `CCCc1cc(OC)c(OC)c(C(=O)NC[C@@H]2CCCN2CC)c1OC` showed a pIC50 of 5.53.

For `CCN1CCC[C@@H]1CNC(=O)c1c(O)c(OC)cc(Br)c1OC`, at D(2) dopamine receptor [1], the negative-log IC50 (pIC50) is 5.21.

Take `CCN1CCC[C@@H]1CNC(=O)c1c(O)c(Br)cc(OC)c1OC`: at D(2) dopamine receptor [1], the pIC50 was 7.10. For the same compound, the pKi on D(2) dopamine receptor [2] is 8.18. Also, the ED50 was 12.6 µmol/kg with Rattus norvegicus [3] and 5.3 µmol/kg in the test on Rattus norvegicus [4].

For `CCN1CCC[C@H]1CNC(=O)c1c(O)ccc(OC)c1OC`, the pKi on D(2) dopamine receptor [2] was 9.12.

`CCN1CCC[C@H]1CNC(=O)c1c(O)c(Br)cc(N)c1OC` had a pIC50 on D(2) dopamine receptor [1] of 7.48.

`CCN1CCC[C@H]1CNC(=O)c1c(O)c(Br)cc(O)c1OC` had a pIC50 on D(2) dopamine receptor [1] of 8.72.

Turning to `CCN1CCC[C@H]1CNC(=O)c1c(O)c(Br)cc(OC)c1OC`, the negative-log Ki (pKi) at D(2) dopamine receptor [2] is 10.19. The ED50 worked out at 0.005 µmol/kg in the test on Rattus norvegicus [5] and 0.14 µmol/kg with Rattus norvegicus [6].

Regarding `CCc1cc(Cl)c(OC)c(C(=O)NC[C@@H]2CCCN2CC)c1O` [ETICLOPRIDE], the median effective dose (ED50) with Rattus norvegicus [3] came to 0.015 µmol/kg; in the test on Rattus norvegicus [5] it was 0.09 µmol/kg; with Rattus norvegicus [6], 0.74 µmol/kg; with Rattus norvegicus [4], 0.19 µmol/kg.

With `O=C(CCCN1CCC(O)(c2ccc(Cl)cc2)CC1)c1ccc(F)cc1` [HALOPERIDOL], the ED50 in the test on Rattus norvegicus [3] came to 0.37 µmol/kg; in the test on Rattus norvegicus [5], 0.35 µmol/kg; in the test with Rattus norvegicus [6] it was 0.9 µmol/kg; in the test with Rattus norvegicus [4], 0.27 µmol/kg.

Consider `CCN1CCC[C@H]1CNC(=O)c1cc(S(N)(=O)=O)ccc1OC` [LEVOSULPIRIDE], for which the ED50 stood at 55 µmol/kg in the test with Rattus norvegicus [3], 8 µmol/kg in the test with Rattus norvegicus [5], 280 µmol/kg in the test with Rattus norvegicus [6] and 290 µmol/kg in the test on Rattus norvegicus [4].

Take `CCN1CCC[C@H]1CNC(=O)c1c(O)c(Cl)cc(Cl)c1OC` [RACLOPRIDE]: the values for the ED50 in the test on Rattus norvegicus [5] and with Rattus norvegicus [6] were 0.2 µmol/kg and 11 µmol/kg, respectively.
